Laboratory results: ChEMBL document CHEMBL4715736, “Identification of anticancer agents based on the thieno[2,3-b]pyridine and 1H-pyrazole molecular scaffolds” (2016)

tested on: CCRF-CEM; assay: Growth inhibition of human CCRF-CEM cells assessed as cell growth at 0.01 uM incubated for 48 hrs by sulforhodamine B assay relative to control; assay type: functional; details: read-out: Activity
Summary of the method: (§1)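 NCI Developmental Therapeutics Program NCI60 panel. Compounds that were active in the 10 µM one-dose screen went on to dose–response testing. Growth at each concentration is expressed relative to untreated control (100%). GI50 (concentration giving 50% of maximal inhibition of proliferation) and TGI (concentration giving total growth inhibition) were derived from the curves.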

Row | SMILES | growth at 0.01 µM
1 | Cc1ccc(NC(=O)c2sc3nc4c(cc3c2N)C(=O)CCC4)cc1C | 94%

tested on: NCI-H226; assay: Growth inhibition of human NCI-H226 cells assessed as cell growth at 0.01 uM incubated for 48 hrs by sulforhodamine B assay relative to control; assay type: functional; details: read-out: Activity

Row | SMILES | growth at 0.01 µM
2 | Cc1ccc(NC(=O)c2sc3nc4c(cc3c2N)C(=O)CCC4)cc1C | 90%

tested on: SK-MEL-28; assay: Growth inhibition of human SK-MEL-28 cells assessed as cell growth at 0.01 uM incubated for 48 hrs by sulforhodamine B assay relative to control; assay type: functional; details: read-out: Activity

Row | SMILES | growth at 0.01 µM
3 | Cc1ccc(NC(=O)c2sc3nc4c(cc3c2N)C(=O)CCC4)cc1C | 99%

tested on: HOP-92; assay: Growth inhibition of human HOP-92 cells assessed as cell growth at 0.1 uM incubated for 48 hrs by sulforhodamine B assay relative to control; assay type: functional; details: read-out: Activity

Row | SMILES | growth at 0.1 µM
4 | Cc1ccc(NC(=O)c2sc3nc4c(cc3c2N)C(=O)CCC4)cc1C | 72%

tested on: HCC 2998; assay: Growth inhibition of human HCC 2998 cells assessed as cell growth at 0.1 uM incubated for 48 hrs by sulforhodamine B assay relative to control; assay type: functional; details: read-out: Activity; summary of the method: as §1

Row | SMILES | growth at 0.1 µM
5 | Cc1ccc(NC(=O)c2sc3nc4c(cc3c2N)C(=O)CCC4)cc1C | 93%

tested on: HCT-116; assay: Growth inhibition of human HCT-116 cells assessed as cell growth at 0.1 uM incubated for 48 hrs by sulforhodamine B assay relative to control; assay type: functional; details: read-out: Activity

Row | SMILES | growth at 0.1 µM
6 | Cc1ccc(NC(=O)c2sc3nc4c(cc3c2N)C(=O)CCC4)cc1C | 90%

tested on: U-251; assay: Growth inhibition of human U-251 cells assessed as cell growth at 0.1 uM incubated for 48 hrs by sulforhodamine B assay relative to control; assay type: functional; details: read-out: Activity

Row | SMILES | growth at 0.1 µM
7 | Cc1ccc(NC(=O)c2sc3nc4c(cc3c2N)C(=O)CCC4)cc1C | 92%

tested on: SK-MEL-5; assay: Growth inhibition of human SK-MEL-5 cells assessed as cell growth at 0.1 uM incubated for 48 hrs by sulforhodamine B assay relative to control; assay type: functional; details: read-out: Activity

Row | SMILES | growth at 0.1 µM
8 | Cc1ccc(NC(=O)c2sc3nc4c(cc3c2N)C(=O)CCC4)cc1C | 90%

tested on: SK-OV-3; assay: Growth inhibition of human SK-OV-3 cells assessed as cell growth at 0.1 uM incubated for 48 hrs by sulforhodamine B assay relative to control; assay type: functional; details: read-out: Activity

Row | SMILES | growth at 0.1 µM
9 | Cc1ccc(NC(=O)c2sc3nc4c(cc3c2N)C(=O)CCC4)cc1C | 107%

tested on: RXF 393; assay: Growth inhibition of human RXF 393 cells assessed as cell growth at 0.1 uM incubated for 48 hrs by sulforhodamine B assay relative to control; assay type: functional; details: read-out: Activity

Row | SMILES | growth at 0.1 µM
10 | Cc1ccc(NC(=O)c2sc3nc4c(cc3c2N)C(=O)CCC4)cc1C | 82%

tested on: MDA-MB-231; assay: Growth inhibition of human MDA-MB-231 cells assessed as cell growth at 0.1 uM incubated for 48 hrs by sulforhodamine B assay relative to control; assay type: functional; details: read-out: Activity

Row | SMILES | growth at 0.1 µM
11 | Cc1ccc(NC(=O)c2sc3nc4c(cc3c2N)C(=O)CCC4)cc1C | 95%

tested on: T47D; assay: Growth inhibition of human T47D cells assessed as cell growth at 0.1 uM incubated for 48 hrs by sulforhodamine B assay relative to control; assay type: functional; details: read-out: Activity

Row | SMILES | growth at 0.1 µM
12 | Cc1ccc(NC(=O)c2sc3nc4c(cc3c2N)C(=O)CCC4)cc1C | 97%

tested on: HCT-116; assay: Growth inhibition of human HCT-116 cells assessed as cell growth at 1 uM incubated for 48 hrs by sulforhodamine B assay relative to control; assay type: functional; details: read-out: Activity

Row | SMILES | growth at 1 µM
13 | Cc1ccc(NC(=O)c2sc3nc4c(cc3c2N)C(=O)CCC4)cc1C | 33%

tested on: HT-29; assay: Growth inhibition of human HT-29 cells assessed as cell growth at 1 uM incubated for 48 hrs by sulforhodamine B assay relative to control; assay type: functional; details: read-out: Activity

Row | SMILES | growth at 1 µM
14 | Cc1ccc(NC(=O)c2sc3nc4c(cc3c2N)C(=O)CCC4)cc1C | 14%

tested on: SF-268; assay: Growth inhibition of human SF-268 cells assessed as cell growth at 1 uM incubated for 48 hrs by sulforhodamine B assay relative to control; assay type: functional; details: read-out: Activity

Row | SMILES | growth at 1 µM
15 | Cc1ccc(NC(=O)c2sc3nc4c(cc3c2N)C(=O)CCC4)cc1C | 57%

tested on: LOX IMVI; assay: Growth inhibition of human LOX IMVI cells assessed as cell growth at 1 uM incubated for 48 hrs by sulforhodamine B assay relative to control; assay type: functional; details: read-out: Activity

Row | SMILES | growth at 1 µM
16 | Cc1ccc(NC(=O)c2sc3nc4c(cc3c2N)C(=O)CCC4)cc1C | 42%

tested on: M14; assay: Growth inhibition of human M14 cells assessed as cell growth at 1 uM incubated for 48 hrs by sulforhodamine B assay relative to control; assay type: functional; details: read-out: Activity

Row | SMILES | growth at 1 µM
17 | Cc1ccc(NC(=O)c2sc3nc4c(cc3c2N)C(=O)CCC4)cc1C | 22%

tested on: OVCAR-8; assay: Growth inhibition of human OVCAR-8 cells assessed as cell growth at 1 uM incubated for 48 hrs by sulforhodamine B assay relative to control; assay type: functional; details: read-out: Activity

Row | SMILES | growth at 1 µM
18 | Cc1ccc(NC(=O)c2sc3nc4c(cc3c2N)C(=O)CCC4)cc1C | 68%

tested on: RXF 393; assay: Growth inhibition of human RXF 393 cells assessed as cell growth at 1 uM incubated for 48 hrs by sulforhodamine B assay relative to control; assay type: functional; details: read-out: Activity

Row | SMILES | growth at 1 µM
19 | Cc1ccc(NC(=O)c2sc3nc4c(cc3c2N)C(=O)CCC4)cc1C | -11%

tested on: Hs-578T; assay: Growth inhibition of human Hs-578T cells assessed as cell growth at 1 uM incubated for 48 hrs by sulforhodamine B assay relative to control; assay type: functional; details: read-out: Activity

Row | SMILES | growth at 1 µM
20 | Cc1ccc(NC(=O)c2sc3nc4c(cc3c2N)C(=O)CCC4)cc1C | 16%

tested on: T47D; assay: Growth inhibition of human T47D cells assessed as cell growth at 1 uM incubated for 48 hrs by sulforhodamine B assay relative to control; assay type: functional; details: read-out: Activity

Row | SMILES | growth at 1 µM
21 | Cc1ccc(NC(=O)c2sc3nc4c(cc3c2N)C(=O)CCC4)cc1C | 23%

tested on: HCC 2998; assay: Growth inhibition of human HCC 2998 cells assessed as cell growth at 100 uM incubated for 48 hrs by sulforhodamine B assay relative to control; assay type: functional; details: read-out: Activity; summary of the method: as §1

Row | SMILES | growth at 100 µM
22 | Cc1ccc(NC(=O)c2sc3nc4c(cc3c2N)C(=O)CCC4)cc1C | 5%

tested on: MDA-MB-435; assay: Growth inhibition of human MDA-MB-435 cells assessed as cell growth at 100 uM incubated for 48 hrs by sulforhodamine B assay relative to control; assay type: functional; details: read-out: Activity

Row | SMILES | growth at 100 µM
23 | Cc1ccc(NC(=O)c2sc3nc4c(cc3c2N)C(=O)CCC4)cc1C | -46%

tested on: OVCAR-4; assay: Growth inhibition of human OVCAR-4 cells assessed as cell growth at 100 uM incubated for 48 hrs by sulforhodamine B assay relative to control; assay type: functional; details: read-out: Activity

Row | SMILES | growth at 100 µM
24 | Cc1ccc(NC(=O)c2sc3nc4c(cc3c2N)C(=O)CCC4)cc1C | 18%

tested on: MCF7; assay: Growth inhibition of human MCF7 cells assessed as cell growth at 100 uM incubated for 48 hrs by sulforhodamine B assay relative to control; assay type: functional; details: read-out: Activity

Row | SMILES | growth at 100 µM
25 | Cc1ccc(NC(=O)c2sc3nc4c(cc3c2N)C(=O)CCC4)cc1C | 8%

tested on: SR; assay: Growth inhibition of human SR cells incubated for 48 hrs by sulforhodamine B assay; assay type: functional; details: not given
Summary of the method: (§2)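 NCI DTP 60-line human tumour panel. Dose-response curves were run only for ligands active in the initial 10 µM screen. GI50 (concentration giving 50% of maximal inhibition of proliferation) and TGI (concentration giving total growth inhibition) were derived from these curves.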

Row | SMILES | GI50 | LC50 | TGI
26 | Cc1ccc(NC(=O)c2sc3nc4c(cc3c2N)C(=O)CCC4)cc1C | 499 nM | > 100 µM | 26.8 µM

tested on: SNB-75; assay: Growth inhibition of human SNB-75 cells incubated for 48 hrs by sulforhodamine B assay; assay type: functional; details: not given; summary of the method: as §2

Row | SMILES | GI50 | LC50 | TGI
27 | Cc1ccc(NC(=O)c2sc3nc4c(cc3c2N)C(=O)CCC4)cc1C | 183 nM | > 100 µM | > 100 µM

tested on: MDA-MB-435; assay: Growth inhibition of human MDA-MB-435 cells incubated for 48 hrs by sulforhodamine B assay; assay type: functional; details: not given
Summary of the method: (§3)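 NCI60 panel at the NCI Developmental Therapeutics Program. Only compounds active in the 10 µM screen went to dose-response testing. GI50, the concentration giving 50% of maximal inhibition of proliferation, and TGI, the concentration giving total growth inhibition, were derived from the dose-response curves.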

Row | SMILES | GI50 | TGI
28 | Cc1ccc(NC(=O)c2sc3nc4c(cc3c2N)C(=O)CCC4)cc1C | 121 nM | 322 nM

tested on: SK-MEL-28; assay: Growth inhibition of human SK-MEL-28 cells incubated for 48 hrs by sulforhodamine B assay; assay type: functional; details: not given; summary of the method: as §2

Row | SMILES | GI50 | LC50 | TGI
29 | Cc1ccc(NC(=O)c2sc3nc4c(cc3c2N)C(=O)CCC4)cc1C | 1510 nM | > 100 µM | > 100 µM

tested on: OVCAR-5; assay: Growth inhibition of human OVCAR-5 cells incubated for 48 hrs by sulforhodamine B assay; assay type: functional; details: not given; summary of the method: as §2

Row | SMILES | GI50 | TGI
30 | Cc1ccc(NC(=O)c2sc3nc4c(cc3c2N)C(=O)CCC4)cc1C | 2290 nM | > 100 µM

same assay, conditions: read-out: LC50 (the source's name)

Row | SMILES | CC50
31 | Cc1ccc(NC(=O)c2sc3nc4c(cc3c2N)C(=O)CCC4)cc1C | > 100 µM

tested on: OVCAR-8; assay: Growth inhibition of human OVCAR-8 cells incubated for 48 hrs by sulforhodamine B assay; assay type: functional; details: not given; summary of the method: as §2

Row | SMILES | GI50 | TGI
32 | Cc1ccc(NC(=O)c2sc3nc4c(cc3c2N)C(=O)CCC4)cc1C | 3.06 µM | > 100 µM

same assay, conditions: read-out: LC50 (the source's name)

Row | SMILES | CC50
33 | Cc1ccc(NC(=O)c2sc3nc4c(cc3c2N)C(=O)CCC4)cc1C | > 100 µM

tested on: CAKI-1; assay: Growth inhibition of human CAKI-1 cells incubated for 48 hrs by sulforhodamine B assay; assay type: functional; details: not given; summary of the method: as §1

Row | SMILES | TGI
34 | Cc1ccc(NC(=O)c2sc3nc4c(cc3c2N)C(=O)CCC4)cc1C | > 100 µM

same assay, conditions: read-out: LC50 (the source's name)

Row | SMILES | CC50
35 | Cc1ccc(NC(=O)c2sc3nc4c(cc3c2N)C(=O)CCC4)cc1C | > 100 µM

tested on: MCF7; assay: Growth inhibition of human MCF7 cells incubated for 48 hrs by sulforhodamine B assay; assay type: functional; details: not given; summary of the method: as §3

Row | SMILES | GI50 | TGI
36 | Cc1ccc(NC(=O)c2sc3nc4c(cc3c2N)C(=O)CCC4)cc1C | 339 nM | > 100 µM

same assay, conditions: read-out: LC50 (the source's name)

Row | SMILES | CC50
37 | Cc1ccc(NC(=O)c2sc3nc4c(cc3c2N)C(=O)CCC4)cc1C | > 100 µM
